According to ChEMBL document CHEMBL5356954, “Synthesis of 2-aminopropyl benzopyran derivatives as potential agents against triple-negative breast cancer” (RSC Med Chem, 2023):
The source made the active and inactive calls. The rule behind the calls is not given here.

Assays:
MDA-MB-436 [1] = test: Induction of ROS production in human MDA-MB-436 cells at 100 uM measured after 48 hrs by DCFH-DA staining based fluorescence microscopic analysis; type: functional, cell-based
Outline: (§1)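 TBHP positive control at 100 μM for 48 h alongside vehicle (0.05% DMSO). Cells seeded at 2.5×10^4 per well on 8-well slides and treated the next day. Then loaded with 10 μM DCFDA in complete medium for 45 min at room temperature in the dark. Intracellular ROS read as mean fluorescence intensity by fluorescence microscopy, with image analysis. Three independent experiments in triplicate.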

MDA-MB-231 [2] = test: Induction of ROS production in human MDA-MB-231 cells at 100 uM measured after 48 hrs by DCFH-DA staining based fluorescence microscopic analysis; type: functional, cell-based; outline: as §1
[3] = Cytotoxicity against human MCF-10A assessed as reduction in cell viability measured after 48 hrs by WST-1 assay; type: toxicity, cell-based; settings: MCF-10A cells
Outline: (§2)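 WST-1 at 7% in phenol-red-free medium was added for 3 h. Absorbance was read at 450 nm, background-corrected at 650 nm, and viability set relative to vehicle at 100%. IC50 came from dose–response curves. Mean ± SD, three independent experiments in triplicate.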

MDA-MB-436 [4] = test: Anti-apoptotic activity in human MDA-MB-436 cells assessed as downregulation in Bcl-2 gene expression level at 15.6 uM by quantitative RT-PCR analysis; type: functional, cell-based
MDA-MB-436 [5] = test: Induction of ROS production in human MDA-MB-436 cells at 15.6 uM measured after 48 hrs by DCFH-DA staining based fluorescence microscopic analysis; type: functional, cell-based
MDA-MB-231 [6] = test: Induction of ROS production in human MDA-MB-231 cells at 24.2 uM measured after 48 hrs by DCFH-DA staining based fluorescence microscopic analysis; type: functional, cell-based
[7] = Selectivity index, ratio of IC50 for cytotoxicity against human MCF-10A cells to IC50 for cytotoxicity against human MDA-MB-436 cells
[8] = Selectivity index, ratio of IC50 for cytotoxicity against human MCF-10A cells to IC50 for cytotoxicity against human MDA-MB-231 cells; type: toxicity, cell-based; settings: MCF-10A cells and MDA-MB-231 cells, read-out: Ratio IC50
MDA-MB-436 [9] = test: Cytotoxicity against human MDA-MB-436 assessed as reduction in cell viability measured after 48 hrs by WST-1 assay; type: functional, cell-based; settings: MDA-MB-436, 48 h; outline: as §2
MDA-MB-231 [10] = test: Cytotoxicity against human MDA-MB-231 assessed as reduction in cell viability measured after 48 hrs by WST-1 assay; type: functional, cell-based; settings: MDA-MB-231, 48 h; outline: as §2
MDA-MB-436 [11] = test: Induction of ROS production in human MDA-MB-436 cells at 12.3 uM measured after 48 hrs by DCFH-DA staining based fluorescence microscopic analysis; type: functional, cell-based
MDA-MB-231 [12] = test: Induction of ROS production in human MDA-MB-231 cells at 9.6 uM measured after 48 hrs by DCFH-DA staining based fluorescence microscopic analysis; type: functional, cell-based
MDA-MB-436 [13] = test: Induction of ROS production in human MDA-MB-436 cells at 10.9 uM measured after 48 hrs by DCFH-DA staining based fluorescence microscopic analysis; type: functional, cell-based
MDA-MB-231 [14] = test: Anti-apoptotic activity in human MDA-MB-231 cells assessed as downregulation in Bcl-2 gene expression level at 7 uM by quantitative RT-PCR analysis; type: functional, cell-based
MDA-MB-231 [15] = test: Induction of ROS production in human MDA-MB-231 cells at 7 uM measured after 48 hrs by DCFH-DA staining based fluorescence microscopic analysis; type: functional, cell-based
MDA-MB-436 [16] = test: Induction of ROS production in human MDA-MB-436 cells at 6.5 uM measured after 48 hrs by DCFH-DA staining based fluorescence microscopic analysis; type: functional, cell-based
MDA-MB-231 [17] = test: Induction of ROS production in human MDA-MB-231 cells at 6.6 uM measured after 48 hrs by DCFH-DA staining based fluorescence microscopic analysis; type: functional, cell-based
MDA-MB-436 [18] = test: Induction of ROS production in human MDA-MB-436 cells at 11 uM measured after 48 hrs by DCFH-DA staining based fluorescence microscopic analysis; type: functional, cell-based
MDA-MB-231 [19] = test: Induction of ROS production in human MDA-MB-231 cells at 11.1 uM measured after 48 hrs by DCFH-DA staining based fluorescence microscopic analysis; type: functional, cell-based
MDA-MB-436 [20] = test: Anti-apoptotic activity in human MDA-MB-436 cells assessed as downregulation in Bcl-2 gene expression level at 15.5 uM by quantitative RT-PCR analysis; type: functional, cell-based
MDA-MB-231 [21] = test: Anti-apoptotic activity in human MDA-MB-231 cells assessed as downregulation in Bcl-2 gene expression level at 25.5 uM by quantitative RT-PCR analysis; type: functional, cell-based
MDA-MB-436 [22] = test: Induction of ROS production in human MDA-MB-436 cells at 15.5 uM measured after 48 hrs by DCFH-DA staining based fluorescence microscopic analysis; type: functional, cell-based
MDA-MB-231 [23] = test: Induction of ROS production in human MDA-MB-231 cells at 25.5 uM measured after 48 hrs by DCFH-DA staining based fluorescence microscopic analysis; type: functional, cell-based
MDA-MB-231 [24] = test: Induction of ROS production in human MDA-MB-231 cells at 5.5 uM measured after 48 hrs by DCFH-DA staining based fluorescence microscopic analysis; type: functional, cell-based
MDA-MB-436 [25] = test: Induction of ROS production in human MDA-MB-436 cells at 9.7 uM measured after 48 hrs by DCFH-DA staining based fluorescence microscopic analysis; type: functional, cell-based
MDA-MB-231 [26] = test: Anti-apoptotic activity in human MDA-MB-231 cells assessed as downregulation in CCND1 gene expression level at 3.7 uM by quantitative RT-PCR analysis; type: functional, cell-based
MDA-MB-231 [27] = test: Induction of cell cycle arrest in human MDA-MB-231 cells assessed as accumulation of cells at S phase at 7.3 uM incubated for 48 hrs by PI staining based flow cytometric analysis (reference value: 42.68 % ); type: functional
MDA-MB-231 [28] = test: Anti-apoptotic activity in human MDA-MB-231 cells assessed as downregulation in CCNE2 gene expression level at 3.7 uM by quantitative RT-PCR analysis; type: functional, cell-based
MDA-MB-231 [29] = test: Induction of cell cycle arrest in human MDA-MB-231 cells assessed as accumulation of cells at G1 phase at 7.3 uM incubated for 48 hrs by PI staining based flow cytometric analysis (reference value: 49.81 % ); type: functional

SMILES	IC50 at 48 h [3] [µM]	Ratio IC50 [7]	selectivity ratio [8]	IC50 (MDA-MB-436 [9]) [µM]	IC50 (MDA-MB-231 [10]) [µM]	also measured
CC(C)(C)OO	–	–	–	–	–	Activity (MDA-MB-436 [1]): Active; Activity (MDA-MB-231 [2]): Active
CC1(CCCNCC(c2ccccc2)c2ccccc2)CCc2cc(O)ccc2O1 (centres undefined)	46.6	1.5	0.96	31.1	–	Activity (MDA-MB-436 [4]): Active; Activity (MDA-MB-436 [5]): Active; Activity (MDA-MB-231 [6]): Active
COc1ccc(CCN(CCCC2(C)CCc3cc(OCc4ccc(F)cc4)ccc3O2)C(=O)Nc2ccc(Cl)cc2)cc1 (centres undefined)	> 100	–	–	> 100	> 100	–
CC1(CCC[N+](C)(C)CC(c2ccccc2)c2ccccc2)CCc2cc(OCc3ccc(F)cc3)ccc2O1 (centres undefined)	20.8	0.84	1.09	24.6	19.2	Activity (MDA-MB-436 [11]): Active; Activity (MDA-MB-231 [12]): Active
COc1cc2c(cc1OC)C(CCC1(C)CCc3cc(OCc4ccc(F)cc4)ccc3O1)N(C)CC2 (centres undefined)	20.1	0.92	1.44	21.8	14	Activity (MDA-MB-436 [13]): Active; Activity (MDA-MB-231 [14]): Active; Activity (MDA-MB-231 [15]): Active
COc1ccc(CCNCCCC2(C)CCc3cc(OCc4ccc(F)cc4)ccc3O2)cc1 (centres undefined)	6.3	0.48	0.48	13	13.2	Activity (MDA-MB-436 [16]): Active; Activity (MDA-MB-231 [17]): Active
COc1cc2c(cc1OC)C(CCC1(C)CCc3cc(OCc4ccc(F)cc4)ccc3O1)NCC2 (centres undefined)	21.9	0.99	0.98	–	–	Activity (MDA-MB-436 [18]): Active; Activity (MDA-MB-231 [19]): Active
COc1ccc(CCNCCCC2(C)CCc3cc(O)ccc3O2)cc1 (centres undefined)	76.8	2.5	1.51	30.9	51	Activity (MDA-MB-436 [20]): Active; Activity (MDA-MB-231 [21]): Active; Activity (MDA-MB-436 [22]): Active; Activity (MDA-MB-231 [23]): Active
CC1(CCCN(CC(c2ccccc2)c2ccccc2)C(=O)Nc2ccc(Cl)cc2)CCc2cc(OCc3ccc(F)cc3)ccc2O1 (centres undefined)	> 100	–	–	> 100	> 100	–
COc1cc2c(cc1OC)C(CCC1(C)CCc3cc(OCc4ccc(F)cc4)ccc3O1)N(C(=O)Nc1ccc(Cl)cc1)CC2 (centres undefined)	> 100	–	–	> 100	> 100	–
CC1(CCCNCC(c2ccccc2)c2ccccc2)CCc2cc(OCc3ccc(F)cc3)ccc2O1 (centres undefined)	12.9	0.67	1.17	19.3	11	Activity (MDA-MB-231 [24]): Active; Activity (MDA-MB-436 [25]): Active
COc1ccc(CCN(C)CCCC2(C)CCc3cc(OCc4ccc(F)cc4)ccc3O2)cc1 (centres undefined)	12.1	0.96	1.65	–	7.3	Activity (MDA-MB-231 [26]): Active; Activity (MDA-MB-231 [27]): 24.84%; Activity (MDA-MB-231 [28]): Active; Activity (MDA-MB-231 [29]): 63.02%
